Reference: article PMC3383389 (Molecular and Biochemical Parasitology, 2012)

Assays:
[1] = molecular target: T1, TbMCP-1 (Trypanosoma brucei, UniProt Q386R0); experiment: inhibition of FA-Ala-Lys hydrolysis after pre-incubation; assay type: biochemical; details: read-out: % residual activity at 5 μM
T1 sequence (Q386R0 1-503): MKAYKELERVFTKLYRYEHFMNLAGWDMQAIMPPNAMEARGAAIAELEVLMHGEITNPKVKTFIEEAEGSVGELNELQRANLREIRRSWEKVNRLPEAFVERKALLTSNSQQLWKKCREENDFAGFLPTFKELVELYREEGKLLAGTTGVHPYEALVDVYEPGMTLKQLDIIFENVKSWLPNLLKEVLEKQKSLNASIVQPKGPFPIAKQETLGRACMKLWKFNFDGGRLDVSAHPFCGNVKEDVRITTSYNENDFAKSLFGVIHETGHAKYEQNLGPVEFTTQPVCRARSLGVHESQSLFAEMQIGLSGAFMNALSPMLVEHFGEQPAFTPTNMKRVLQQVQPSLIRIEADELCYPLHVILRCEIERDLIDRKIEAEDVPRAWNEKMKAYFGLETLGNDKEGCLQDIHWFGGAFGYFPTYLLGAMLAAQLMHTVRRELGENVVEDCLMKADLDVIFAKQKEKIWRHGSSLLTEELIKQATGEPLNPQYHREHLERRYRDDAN
Outline: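 GST-fused recombinant TbMCP-1 was expressed in E. coli BL21 Codon Plus (DE3), purified on glutathione-agarose and desalted. The enzyme was pre-incubated with test compound (metal chlorides were tested from 1 µM to 1 mM). Activity was then read continuously at 340 nm with 200 µM furyl-acryloyl-Ala-Lys in 100 mM MOPS, pH 7.3, and reported as % residual activity.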

[2] = molecular target: Trypanosoma brucei M32 metallocarboxypeptidase TbMCP-1, N-terminally GST-tagged recombinant enzyme (Trypanosoma brucei (Lister 427)); experiment: SEC

Compound	remaining activity at 5 µM [1]	stoichiometry N [2]
N=C(N)NCCSC(CC(=O)O)C(=O)O (centres unmarked) [GEMSA]	9.1 ± 1.2%	
Trypanosoma brucei M32 metallocarboxypeptidase TbMCP-1, N-terminally GST-tagged recombinant enzyme		2
